Test results as given in ChEMBL document CHEMBL1833842, “1,3-Dihydro-2H-indol-2-ones derivatives: design, synthesis, in vitro antibacterial, antifungal and antitubercular study” (2011).
Values after ≈ are worked out from the molar mass of the structure shown.

How the values were obtained:
Streptococcus pyogenes = assay: Antibacterial activity against 10^8 CFU/mL Streptococcus pyogenes MTCC 442 by broth microdilution method; type: functional
Procedure, shortened: (§1)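 MTCC bacterial strains from IMTECH Chandigarh were grown in Mueller-Hinton broth, which was also used to dilute the compounds. Inoculum was turbidity-adjusted to 10⁸ CFU/mL, and DMSO served as diluent. Compounds from a 2000 stock were screened first at 500, 250 and 125; actives were retested in a second dilution series. Tubes were incubated overnight at 37 °C, and MIC was the lowest concentration with no visible growth. Clear tubes were subcultured overnight at 37 °C to tell bacteriostatic from bactericidal.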

Salmonella typhi = assay: Antibacterial activity against 10^8 CFU/mL Salmonella typhi MTCC 98 by broth microdilution method; type: functional, Salmonella enterica subsp. enterica serovar Typhi; details: Salmonella enterica
Procedure, shortened: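 Broth microdilution in Mueller-Hinton broth with MTCC strains, inoculum adjusted by turbidity to 10⁸ CFU/mL. Compounds were diluted from DMSO. Primary screen used 500, 250 and 125 concentrations, and actives were serially diluted further. Tubes were incubated overnight at 37 °C. MIC was the lowest concentration with no visible growth. Clear tubes were subcultured overnight at 37 °C to judge bacteriostatic versus bactericidal.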

Staphylococcus aureus = assay: Antibacterial activity against 10^8 CFU/mL Staphylococcus aureus MTCC 96 by broth microdilution method; type: functional; procedure, shortened: as §1
Pseudomonas aeruginosa = assay: Antibacterial activity against 10^8 CFU/mL Pseudomonas aeruginosa MTCC 1688 by broth microdilution method; type: functional; procedure, shortened: as §1
Escherichia coli = assay: Antibacterial activity against 10^8 CFU/mL Escherichia coli MTCC 443 by broth microdilution method; type: functional; procedure, shortened: as §1
Bacillus subtilis = assay: Antibacterial activity against 10^8 CFU/mL Bacillus subtilis MTCC 441 by broth microdilution method; type: functional; procedure, shortened: as §1
Klebsiella pneumoniae = assay: Antibacterial activity against 10^8 CFU/mL Klebsiella pneumoniae MTCC 109 by broth microdilution method; type: functional; procedure, shortened: as §1
[1] = test system: Mycobacterium tuberculosis; assay: Antituberculosis activity against 5 x 10^4 bacilli per tube Mycobacterium tuberculosis H37Rv assessed as growth inhibition at 0.20 ug/mL incubated for 24 hrs measured after 28 days; type: functional; details: read-out: GI
Procedure, shortened: (§2)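 Conventional Lowenstein-Jensen method. Compound dilutions were made from a DMSO stock and added to liquid L-J medium, which was sterilized by inspissation. Tubes were incubated 24 h at 37 °C, then streaked with H37Rv (5 × 10⁴ bacilli per tube) harvested into 0.85% saline. Growth was checked at 12, 22 and 28 days at 37 °C against medium-only controls. MIC was the concentration giving no colonies or <20 colonies.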

[2] = test system: Mycobacterium tuberculosis; assay: Antituberculosis activity against 5 x 10^4 inoculum per tube Mycobacterium tuberculosis H37Rv after 24 hrs by Lowenstein-Jensen method; type: functional; procedure, shortened: as §2
Candida albicans = assay: Antifungal activity against 10^8 CFU/mL Candida albicans MTCC 227 by broth microdilution method; type: functional
Procedure, shortened: (§3)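 Fungal MTCC cultures came from IMTECH Chandigarh. Mueller-Hinton broth served as growth and dilution medium, with DMSO as diluent. Inoculum was set to 10⁸ CFU/mL by turbidity. Serial dilutions from a 2000 stock gave a primary screen at 500, 250 and 125, followed by a secondary dilution series for actives. MIC was the lowest concentration inhibiting growth.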

Aspergillus clavatus = assay: Antifungal activity against 10^8 CFU/mL Aspergillus clavatus MTCC 1323 by broth microdilution method; type: functional; procedure, shortened: as §3
[3] = test system: Mycobacterium tuberculosis; assay: Antituberculosis activity against 5 x 10^4 inoculum per tube Mycobacterium tuberculosis H37Rv assessed as growth inhibition at 500 ug/mL incubated for 24 hrs measured after 28 days; type: functional; details: read-out: GI; procedure, shortened: as §2
Aspergillus niger = assay: Antifungal activity against 10^8 CFU/mL Aspergillus niger MTCC 282 by broth microdilution method; type: functional; procedure, shortened: as §3
[4] = test system: Mycobacterium tuberculosis; assay: Antituberculosis activity against 5 x 10^4 bacilli per tube Mycobacterium tuberculosis H37Rv assessed as growth inhibition at 40 ug/mL incubated for 24 hrs measured after 28 days; type: functional; details: read-out: GI; procedure, shortened: as §2
[5] = test system: Mycobacterium tuberculosis; assay: Antituberculosis activity against 5 x 10^4 bacilli per tube Mycobacterium tuberculosis H37Rv assessed as growth inhibition at 100 ug/mL incubated for 24 hrs measured after 28 days; type: functional; details: read-out: GI; procedure, shortened: as §2
[6] = test system: Mycobacterium tuberculosis; assay: Antituberculosis activity against 5 x 10^4 bacilli per tube Mycobacterium tuberculosis H37Rv assessed as growth inhibition at 50 ug/mL incubated for 24 hrs measured after 28 days; type: functional; details: read-out: GI; procedure, shortened: as §2
[7] = test system: Mycobacterium tuberculosis; assay: Antituberculosis activity against 5 x 10^4 bacilli per tube Mycobacterium tuberculosis H37Rv assessed as growth inhibition at 62.5 ug/mL incubated for 24 hrs measured after 28 days; type: functional; details: read-out: GI; procedure, shortened: as §2
[8] = test system: Mycobacterium tuberculosis; assay: Antituberculosis activity against 5 x 10^4 bacilli per tube Mycobacterium tuberculosis H37Rv assessed as growth inhibition at 25 ug/mL incubated for 24 hrs measured after 28 days; type: functional; details: read-out: GI; procedure, shortened: as §2

SMILES | MIC99 (Streptococcus pyogenes) | MIC99 (Salmonella typhi) | MIC99 (Staphylococcus aureus) | MIC99 (Pseudomonas aeruginosa) | MIC99 (Escherichia coli) | MIC99 (Bacillus subtilis) | MIC99 (Klebsiella pneumoniae) | inhibition of growth at 0.2 µg/mL [1] | MIC [2] | MIC (Candida albicans) | MIC (Aspergillus clavatus) | inhibition of growth at 500 µg/mL [3] | MIC (Aspergillus niger) | inhibition of growth at 40 µg/mL [4] | inhibition of growth at 100 µg/mL [5] | inhibition of growth at 50 µg/mL [6] | inhibition of growth at 62.5 µg/mL [7] | inhibition of growth at 25 µg/mL [8]
O=C(O)c1cn(C2CC2)c2cc(N3CCNCC3)c(F)cc2c1=O [CIPROFLOXACIN] | 50 µg/mL (≈ 151 µM) | 25 µg/mL (≈ 75.4 µM) | 50 µg/mL (≈ 151 µM) | 25 µg/mL (≈ 75.4 µM) | 25 µg/mL (≈ 75.4 µM) | 50 µg/mL (≈ 151 µM) | 25 µg/mL (≈ 75.4 µM) |  |  |  |  |  |  |  |  |  |  | 
NNC(=O)c1ccncc1 [ISONIAZID] |  |  |  |  |  |  |  | 99% | 0.2 µg/mL (≈ 1.46 µM) |  |  |  |  |  |  |  |  | 
CCn1cc(C(=O)O)c(=O)c2cc(F)c(N3CCNCC3)cc21 [NORFLOXACIN] | 10 µg/mL (≈ 31.3 µM) | 10 µg/mL (≈ 31.3 µM) | 10 µg/mL (≈ 31.3 µM) | 10 µg/mL (≈ 31.3 µM) | 10 µg/mL (≈ 31.3 µM) | 10 µg/mL (≈ 31.3 µM) | 10 µg/mL (≈ 31.3 µM) |  |  |  |  |  |  |  |  |  |  | 
CC1=C(c2nnc(/N=C3\C(=O)Nc4ccccc43)s2)C(c2ccccc2)NC(=S)N1 (stereo not given) | 200 µg/mL (≈ 462 µM) | 200 µg/mL (≈ 462 µM) | 200 µg/mL (≈ 462 µM) | 200 µg/mL (≈ 462 µM) | 500 µg/mL (≈ 1160 µM) | 200 µg/mL (≈ 462 µM) | 200 µg/mL (≈ 462 µM) |  | 500 µg/mL (≈ 1160 µM) | > 1000 µg/mL | 500 µg/mL (≈ 1160 µM) | 98% | 500 µg/mL (≈ 1160 µM) |  |  |  |  | 
CO[C@H]1/C=C/O[C@@]2(C)Oc3c(C)c(O)c4c(O)c(c(/C=N/N5CCN(C)CC5)c(O)c4c3C2=O)NC(=O)/C(C)=C\C=C\[C@H](C)[C@H](O)[C@@H](C)[C@@H](O)[C@@H](C)[C@H](OC(C)=O)[C@@H]1C [RIFAMPIN] |  |  |  |  |  |  |  |  | 40 µg/mL (≈ 48.6 µM) |  |  |  |  | 98% |  |  |  | 
CC1=C(c2nnc(/N=C3\C(=O)Nc4ccc(Cl)cc43)s2)C(c2ccccc2)NC(=O)N1 (stereo not given) | 200 µg/mL (≈ 444 µM) | 200 µg/mL (≈ 444 µM) | 200 µg/mL (≈ 444 µM) | 200 µg/mL (≈ 444 µM) | 100 µg/mL (≈ 222 µM) | 200 µg/mL (≈ 444 µM) | 200 µg/mL (≈ 444 µM) |  | 100 µg/mL (≈ 222 µM) | > 1000 µg/mL | 500 µg/mL (≈ 1110 µM) |  | 500 µg/mL (≈ 1110 µM) |  | 98% |  |  | 
CC1=C(c2nnc(/N=C3\C(=O)Nc4ccc(F)cc43)s2)C(c2ccccc2)NC(=O)N1 (stereo not given) | 100 µg/mL (≈ 230 µM) | 100 µg/mL (≈ 230 µM) | 62.5 µg/mL (≈ 144 µM) | 62.5 µg/mL (≈ 144 µM) | 100 µg/mL (≈ 230 µM) | 100 µg/mL (≈ 230 µM) | 100 µg/mL (≈ 230 µM) |  | 50 µg/mL (≈ 115 µM) | 100 µg/mL (≈ 230 µM) | 200 µg/mL (≈ 460 µM) |  | 100 µg/mL (≈ 230 µM) |  |  | 99% |  | 
CC1=C(c2nnc(/N=C3\C(=O)Nc4ccc([N+](=O)[O-])cc43)s2)C(c2ccccc2)NC(=O)N1 (stereo not given) | 250 µg/mL (≈ 542 µM) | 200 µg/mL (≈ 433 µM) | 200 µg/mL (≈ 433 µM) | 100 µg/mL (≈ 217 µM) | 62.5 µg/mL (≈ 135 µM) | 200 µg/mL (≈ 433 µM) | 200 µg/mL (≈ 433 µM) |  | 62.5 µg/mL (≈ 135 µM) | 250 µg/mL (≈ 542 µM) | 500 µg/mL (≈ 1080 µM) |  | 250 µg/mL (≈ 542 µM) |  |  |  | 99% | 
O=C(N[C@H](CO)[C@H](O)c1ccc([N+](=O)[O-])cc1)C(Cl)Cl [CHLORAMPHENICOL] | 50 µg/mL (≈ 155 µM) | 50 µg/mL (≈ 155 µM) | 50 µg/mL (≈ 155 µM) | 50 µg/mL (≈ 155 µM) | 50 µg/mL (≈ 155 µM) | 50 µg/mL (≈ 155 µM) | 50 µg/mL (≈ 155 µM) |  |  |  |  |  |  |  |  |  |  | 
CC1=C(c2nnc(/N=C3\C(=O)Nc4ccc(F)cc43)s2)C(c2ccccc2)NC(=S)N1 (stereo not given) | 100 µg/mL (≈ 222 µM) | 100 µg/mL (≈ 222 µM) | 62.5 µg/mL (≈ 139 µM) | 62.5 µg/mL (≈ 139 µM) | 62.5 µg/mL (≈ 139 µM) | 100 µg/mL (≈ 222 µM) | 100 µg/mL (≈ 222 µM) |  | 25 µg/mL (≈ 55.5 µM) | 100 µg/mL (≈ 222 µM) | 100 µg/mL (≈ 222 µM) |  | 100 µg/mL (≈ 222 µM) |  |  |  |  | 99%
